# The list is not random: actives were taken first. Their share in the collection is about 3.1%.
# KCNQ1 block = inhibitors of human KCNQ1 channel, primary screen, cell-based, thallium flux, high-throughput; Potassium voltage-gated channel subfamily KQT member 1 (Homo sapiens), P51787; CHO-K1 KCNQ1, FluxOR thallium flux fluorescence; stronger effect = higher value; B-score at 10 µM; actives 1.3% (n = 310,000); AID 2642, 2010;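 active = compounds whose thallium flux B-score, printed positive for inhibition, exceeds three library SD while starting fluorescence stays within three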;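 note: channel opened by potassium depolarization with thallium stimulus after 20 min compound exposure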
# KCNK3 block = human KCNK3 channel inhibitors, primary screen, CHO cells, FluxOR thallium flux, B-score. B-score at 10 µM. actives 0.84% (n = 340,000). FluxOR fluorescence; stronger effect = lower value;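 active = B-score under library mean minus 4 SD, starting fluorescence ratio at most library mean plus 5 SD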;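 note: more negative B-score means stronger inhibition of thallium flux through KCNK3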
# KCNK9 inh = KCNK9 potassium channel inhibitors, primary screen, HEK293 cells, thallium flux; actives 1.2% (n = 310,000); B-score at 10 µM; Potassium channel subfamily K member 9 (Homo sapiens), Q9NPC2; FluxOR thallium flux fluorescence; stronger effect = lower value;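 active = ratio B-score over 3 SD below the library mean, with starting fluorescence within 5 SD of its mean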;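 note: negative B-score means less thallium flux so channel inhibition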
# hERG protect = hERG rescue from dofetilide block, primary screen, cell-based, CHO-hERG, FluxOR thallium flux, dofetilide IC70. actives 0.51% (n = 310,000). dofetilide IC70 present. activation (rescue from dofetilide block), less the hit threshold, % at 10 µM;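 active = activation above the mean of controls blocked by dofetilide plus 5 SD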;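 note: thallium influx through hERG after potassium depolarization seen as dye fluorescence rise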
# Target sequence (Q12809 whole entry, looked up): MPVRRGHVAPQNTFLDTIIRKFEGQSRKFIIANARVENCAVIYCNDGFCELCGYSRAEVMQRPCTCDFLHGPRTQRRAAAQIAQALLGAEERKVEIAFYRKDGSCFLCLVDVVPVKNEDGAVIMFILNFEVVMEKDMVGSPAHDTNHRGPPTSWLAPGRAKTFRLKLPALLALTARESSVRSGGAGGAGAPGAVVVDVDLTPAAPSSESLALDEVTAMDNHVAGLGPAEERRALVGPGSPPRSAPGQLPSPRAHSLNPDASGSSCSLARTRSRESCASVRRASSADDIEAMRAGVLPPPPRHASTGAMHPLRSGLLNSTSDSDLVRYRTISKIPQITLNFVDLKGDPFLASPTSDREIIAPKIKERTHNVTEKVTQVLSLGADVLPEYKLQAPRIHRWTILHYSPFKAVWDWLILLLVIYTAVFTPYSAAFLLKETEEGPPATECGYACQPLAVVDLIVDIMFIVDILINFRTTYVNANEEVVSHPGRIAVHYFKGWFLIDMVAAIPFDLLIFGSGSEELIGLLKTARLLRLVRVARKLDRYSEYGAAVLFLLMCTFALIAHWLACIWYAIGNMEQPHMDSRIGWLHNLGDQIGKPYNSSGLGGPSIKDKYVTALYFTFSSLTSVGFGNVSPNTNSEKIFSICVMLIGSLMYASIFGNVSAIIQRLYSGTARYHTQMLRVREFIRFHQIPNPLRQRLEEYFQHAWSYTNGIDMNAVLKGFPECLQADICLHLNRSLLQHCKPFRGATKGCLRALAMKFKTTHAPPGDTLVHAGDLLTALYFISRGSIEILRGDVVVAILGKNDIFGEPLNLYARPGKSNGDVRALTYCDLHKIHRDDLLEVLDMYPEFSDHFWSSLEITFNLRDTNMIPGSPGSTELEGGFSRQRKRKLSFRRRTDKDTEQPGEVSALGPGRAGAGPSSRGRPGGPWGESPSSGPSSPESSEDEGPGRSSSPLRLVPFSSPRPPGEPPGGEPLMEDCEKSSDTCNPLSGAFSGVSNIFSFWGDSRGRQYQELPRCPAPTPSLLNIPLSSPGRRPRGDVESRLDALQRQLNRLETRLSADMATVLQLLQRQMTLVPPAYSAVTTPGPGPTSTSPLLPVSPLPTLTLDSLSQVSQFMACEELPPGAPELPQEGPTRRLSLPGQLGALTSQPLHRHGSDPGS
# KCNQ1 pot = potentiators or activators of KCNQ1 channel, primary screen, cell-based, thallium flux, high-throughput; B-score at 10 µM; CHO-K1 KCNQ1, thallium flux FluxOR fluorescence; stronger effect = higher value; actives 0.35% (n = 310,000); Potassium voltage-gated channel subfamily KQT member 1 (Homo sapiens), P51787;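 active = fluorescence ratio B-score, a plate-corrected score, at least three library SD, with initial intensity B-score within 5 SD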
#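 Schedule – 37 °C overnight plating, 90-min dark dye load, 20-min compound pretreatment · System – stable KCNQ1 CHO-K1 line · Probe or stimulus – thallium- and potassium-containing depolarizing buffer · Measured by – kinetic FluxOR fluorescence, 10 s baseline plus 110 s post-stimulus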
# KCNQ1 inh valid = KCNQ1 potassium channel inhibitors, confirmation, cell-based, Tl flux, duplicate; inhibition, % at 10 µM; shares compounds with KCNQ1 block; actives 93% (n = 1,600); KCNQ1 cell line, FluxOR thallium flux fluorescence;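 active = primary screen active, with duplicate mean exceeding buffer control mean plus 3 SD of buffer wells, cut at about 28% in these data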;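 note: 0% = buffer control ratio and 100% = XE991 inhibitor control ratio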
# CHO KCNQ1 ctr = thallium flux effects in parental CHO cells, counter-screen for KCNQ1 inhibitor project, cell-based, Tl flux | parental CHO-K1, FluxOR thallium flux fluorescence ratio; stronger effect = lower value; zero means no signal rise above baseline | fluorescence ratio (Tl flux) at 10 µM | shares compounds with KCNQ1 block | actives 21% (n = 1,600) | AID 588366, 2011;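 active = mean of duplicate thallium-flux fluorescence ratios in parental host cells more than 5 SD below the buffer control mean, cut at about 0.38 in these data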;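 note: ratio is peak minus minimum fluorescence divided by baseline fluorescence; actives read low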
# KCNQ1 ephys val = KCNQ1 channel inhibitors, confirmation, orthogonal assay, cell-based, automated electrophysiology; AID 624120, 2012; actives 20% (n = 490); shares compounds with KCNQ1 block; calls only at 10 µM; KCNQ1-CHO cells, automated patch clamp current;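 active = KCNQ1 current drop exceeding 3 SD of negative control wells, seen in both duplicate runs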;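 note: steady state current during a 2 s step from -80 to +40 mV; negative values mean current inhibition and positive values mean potentiation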
# KCNQ2 spec = KCNQ2 channel inhibition, selectivity assay for KCNQ1 inhibitor project, cell-based | shares compounds with KCNQ1 block | KCNQ2 cells, FluxOR thallium flux fluorescence | inhibition, % at 10 µM | actives 71% (n = 1,600);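 active = mean percent inhibition of the KCNQ2 thallium signal more than 5 SD above the buffer-only control wells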;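 note: KCNQ2 expressed in CHO cells; 0% = buffer control wells and 100% = XE-991 inhibitor control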
# KCNQ1-KCNE1 inh = KCNQ1/KCNE1 channel inhibition, selectivity assay for KCNQ1 inhibitor project, CHO-K1 cells, thallium flux, FluxOR. inhibition, % at 10 µM. shares compounds with KCNQ1 block. FluxOR thallium flux fluorescence. actives 77% (n = 1,600). AID 652147, 2013;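 active = mean percent inhibition of duplicate wells above the buffer-only control mean plus 3 SD of those controls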;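 note: 0% = buffer only wells and 100% = XE-991 inhibitor control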
# The depositor's hits bear a star; i = inactive; x = no result shown; + = active, no number.
SMILES,KCNQ1 block,KCNK3 block,KCNK9 inh,hERG protect,KCNQ1 pot,KCNQ1 inh valid,CHO KCNQ1 ctr,KCNQ2 spec,KCNQ1-KCNE1 inh,others
CC1=CC(C)(C)N=C(Nc2nc(C)c3cc(C)cc(C)c3n2)N1,6*,i,i,-24,i,79*,0.51,70%*,59%*,
Cc1cc(C2(c3ccc(O)c(C)c3)C(=O)Nc3ccccc32)ccc1O,7*,i,i,-6,i,0,0.47,i,i,
O=C(c1cc(-c2ccc(Cl)cc2)n(-c2cc(Cl)ccc2Cl)n1)N1CCOCC1,7*,i,i,-7,i,62*,0.48,81%*,86%*,
COc1cccc(CCC2C(=O)CCCC2=O)c1,x,i,x,x,x,x,x,x,x,
O=C(COC(=O)COc1ccc(Cl)cc1)NC1CC1,x,i,x,x,x,x,x,x,x,
O=[N+]([O-])c1ccc2nc(-c3ccccc3)[nH]c2c1,i,i,i,-7,i,x,x,x,x,
O=C1c2ccccc2C(Nc2ccccc2)N1c1cccnc1 (centres undefined),i,i,i,-7,i,x,x,x,x,
O=c1c2ccccc2nc(SCc2cccc(F)c2)n1C1CCCC1,7*,i,i,-19,i,96*,0.49,81%*,114%*,KCNQ1 ephys val=i
N#Cc1c(C(F)(F)F)cc(-c2ccc(F)cc2)[nH]c1=O,11*,i,i,-6,i,40*,0.54,i,i,
O=C(Nc1ccc(Cl)cc1)NC1CCCCC1Cc1ccco1 (centres undefined),8*,i,i,-9,i,126*,0.44,77%*,102%*,KCNQ1 ephys val=+
C(=Cc1c[nH]c2ccccc12)c1ccc2ccccc2n1,x,i,x,x,x,x,x,x,x,
CCOC(=O)C1=C(N)Oc2ccc3ccccc3c2C1c1cccc(O)c1 (centres undefined),6*,i,i,-8,i,116*,0.39,122%*,123%*,KCNQ1 ephys val=i
Cc1cccc(C)c1NC(=O)CNC(=O)CNC(=O)c1ccc2c(c1)OCO2,i,i,i,-12,i,x,x,x,x,
CC12CC3CC(C)(C1)CC(C(=O)N1CCN(C(=O)c4ccco4)CC1)(C3)C2,i,i,i,-14,i,x,x,x,x,
COC(=O)CN1C(c2ccccc2O)Nc2ccc(Br)cc2C1c1ccccc1 (centres undefined),8*,i,-6.6*,-10,i,98*,0.36*,86%*,132%*,
CC(C)(C)C(=O)COC(=O)c1cc(-c2ccncc2)nc2ccccc12,7*,i,i,-18,i,52*,0.42,92%*,48%*,
COCCC1CCCCN1C(=O)c1cc(COc2cccc(C(C)=O)c2)on1 (centres undefined),i,i,i,-15,i,x,x,x,x,
CS(=O)(=O)N1CCC(Oc2cccc(C(=O)NCCCC3CCCC3)c2)CC1,i,i,i,-12,i,x,x,x,x,
CCCCOc1ccc(CSCCN)cc1Cl,6*,i,i,-14,i,68*,0.44,i,103%*,
CCOc1ccc(NC(=O)CN(C)C(=O)c2c(C)nn(-c3ccc(F)cc3)c2Cl)cc1OCC,i,i,i,-18,i,x,x,x,x,
Cn1c(=S)[nH]c2c(c1=O)C(C)(C)Cc1ccccc1-2,i,i,i,1,i,x,x,x,x,
Cc1ccc(S(=O)(=O)Nc2ccc(S(=O)(=O)Nc3nccs3)cc2)c([N+](=O)[O-])c1,i,i,i,-18,i,x,x,x,x,
Cn1ncc(Br)c1NC(=O)Nc1ccc(OC(F)(F)F)cc1,8*,i,i,-12,i,79*,0.49,132%*,i,
CC(Oc1cccc(Cl)c1)C(=O)Nc1ccc(S(=O)(=O)N(C)C2CCN(C)CC2)cc1 (centres undefined),x,i,x,x,x,x,x,x,x,
COc1ccc(C2/C(=C(/O)c3ccc(C)cc3)C(=O)C(=O)N2CCCN2CCOCC2)cc1 (centres undefined),i,i,i,0,i,x,x,x,x,
SMILES,KCNQ1 block,KCNK3 block,KCNK9 inh,hERG protect,KCNQ1 pot,KCNQ1 inh valid,CHO KCNQ1 ctr,KCNQ2 spec,KCNQ1-KCNE1 inh,others
CCOC(=O)c1sc(NC(=O)CSc2ncn(-c3ccccc3)n2)nc1C,16*,i,i,-8,i,26*,0.52,i,i,
COc1ccc(Cl)cc1N(CC(=O)N1CCCCCC1)S(C)(=O)=O,i,i,i,-6,i,x,x,x,x,
CCOC(=O)c1cccc(NC(=O)c2ccc(NC(=O)c3ccco3)cc2)c1,i,i,i,-9,i,x,x,x,x,
CCn1c(/C=C/c2ccc(O)c(O)c2)nc2ccccc2c1=O,7*,i,i,-17,i,30*,0.52,i,i,
CCOc1cc(S(=O)(=O)NCc2ccncc2)ccc1Cl,8*,i,i,-12,i,74*,0.5,i,36%*,
Cc1ccc(NC(=O)c2nc(S(=O)(=O)Cc3ccccc3)ncc2Cl)cc1,i,i,i,-18,i,x,x,x,x,
Cc1cccc(NC(=O)CSc2nc3ccccc3nc2N2CCCCC2)c1,8*,i,i,-4,i,84*,0.47,107%*,122%*,
Cc1nc2ccc(Br)cc2c(-c2ccccc2)c1C(=O)O,6*,i,i,-17,i,0,0.49,96%*,i,
c1ccc(Cn2nnnc2C(c2cccnc2)N2CCN(C3CCCCC3)CC2)cc1 (centres undefined),8*,i,i,-12,i,39*,0.47,64%*,38%*,

# Screening data (PubChem BioAssay)
